Shown are actives, neighbours in structure and some others; about 2% of the full set was active somewhere.
CHRM1 PAM = potentiates human M1 receptor response to acetylcholine; P11229; CHO-K1 hM1, Fluo-8 calcium fluorescence, ACh EC20; 0% = ACh EC20, 100% = maximal ACh; activation, % at 3 µM; 360,000 tested, 0.088% active; AID 588819; in the data active = activation above about 19%, passing the limit was not always enough
Target sequence (P11229 whole entry, looked up): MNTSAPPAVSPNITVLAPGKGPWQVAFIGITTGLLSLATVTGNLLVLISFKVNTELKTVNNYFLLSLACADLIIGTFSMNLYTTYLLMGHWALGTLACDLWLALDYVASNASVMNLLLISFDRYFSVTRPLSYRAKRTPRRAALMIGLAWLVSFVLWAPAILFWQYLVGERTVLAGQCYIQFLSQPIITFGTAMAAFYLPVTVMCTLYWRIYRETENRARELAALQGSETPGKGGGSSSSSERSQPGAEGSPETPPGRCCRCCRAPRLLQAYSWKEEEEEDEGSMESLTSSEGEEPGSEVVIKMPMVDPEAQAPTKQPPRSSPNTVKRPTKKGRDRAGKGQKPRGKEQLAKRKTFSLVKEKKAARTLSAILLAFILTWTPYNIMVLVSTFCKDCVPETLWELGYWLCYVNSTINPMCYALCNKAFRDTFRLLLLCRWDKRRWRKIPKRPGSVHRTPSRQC
M1 antag = human CHRM1 antagonism. P11229. CHO-K1 hM1, Fluo-8 calcium fluorescence, ACh EC80 antagonist. inhibition, % at 3 µM. 360,000 tested, 1.3% active;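 active = percent inhibition above its own plate's cutoff, namely the mean of that plate's compound wells plus 3 SD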;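 note: peak over basal fluorescence ratio during 140 s after agonist addition; 0% = ACh EC80 plus DMSO and 100% = DMSO alone without agonist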
CHRM1 agonist = agonists of human M1 muscarinic receptor. P11229. activation, % at 3 µM. 360,000 tested, 0.33% active. CHO-K1 hM1, Fluo-8 calcium fluorescence, agonist mode; 0% DMSO, 100% acetylcholine EC100;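 active = activation above the run's mean compound activation plus 3 SD, cut at about 16% in these data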;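 note: peak over basal fluorescence ratio within a 140 s kinetic read after compound addition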
M5 PAM = CHRM5 positive allosteric modulation | CHO-K1 hM5, Fluo-8 calcium, ACh EC20 PAM; 0% = ACh EC20, 100% = ACh EC100 | activation, % at 3 µM | 360,000 tested, 0.3% active;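 active = activation above the run cutoff, the mean activation of all test compounds plus 3 SD, cut at about 18% in these data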
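Assay system – human M5 receptor in CHO-K1 cells · Read-out – % activation, ACh-normalized · Technique – Fluo-8 calcium fluorescence · Dosing – single-point, 3 µM nominal · Incubation – Fluo-8 loading 80 min at 37 °C plus 30 min room temperature · Repeats – singlicate, one well per test compound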
M5 antag = antagonists of human muscarinic M5 receptor (CHRM5); AID 624040; P08912; inhibition, % at 3 µM; 360,000 tested, 0.59% active; CHO-hM5 cells, Fluo-8 calcium fluorescence, ACh EC80;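 active = inhibition above a per-plate cutoff, the mean of that plate's test compounds plus 3 SD, cut at about 27% in these data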;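 note: 0% = acetylcholine EC80 with DMSO and 100% = DMSO without agonist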
CHRM5 agonist = CHRM5 agonism in calcium assay. P08912. CHO-K1 hM5 cells, Fluo-8 calcium fluorescence; 0% DMSO wells, 100% maximal acetylcholine response. activation, % at 3 µM. 360,000 tested, 0.19% active;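 active = activation above the run's mean over test compounds plus 3 SD, cut at about 23% in these data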;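 note: signal is peak over basal fluorescence ratio across the kinetic read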
The depositor's hits bear a star; · = not tested or not shown; ! = a repeat was not active.

SMILES	CHRM1 PAM	M1 antag	CHRM1 agonist	M5 PAM	M5 antag	CHRM5 agonist
O=C(CCC1CCCN(Cc2cccc3c2OCO3)C1)NCc1ccc(F)c(F)c1 (stereo not given)	-32.2	42.1*	-14.2	-7.9	-15.8	-10.3
CCOC(=O)c1ccc(CNCc2ccc(C)cc2)cc1	-24.3	66.3*	-10.5	-14.5	12.2	-6.4
C=C(C)C(=O)OCC(O)COc1ccc(C(C)(C)c2ccc(OCC(O)COC(=O)C(=C)C)cc2)cc1 (stereo not given)	-11.0	0.3	3.6	-16.6	27.5*	11.6
O=C(COc1ccc(S(=O)(=O)Nc2ccc(Cl)cc2)cc1)N1CCOCC1	-2.1	6.1	17.7*	-8.6	19.4	9.2
Cc1ccccc1OCC(=O)Nc1ccccc1NC(=O)c1ccco1	1.2	1.1	-5.1	-2.3	10.1	-1.9
CCN(CC)CCNC(=O)c1ccc(NC(=O)c2cccc(S(=O)(=O)Nc3ccc(C)cc3)c2)cc1	-30.5	97.7*	-12.0	-18.7	52.0*	-10.8
COc1ccc(OC)c(NC(=O)COC(=O)c2c3c(nc4ccccc24)CCCC3)c1	-18.7	38.5*	-7.0	-23.6	13.5	-1.1
COc1ccc([N+](=O)[O-])c(O)c1C(C)=O	14.8	-23.1	-0.1	1.8	1.9	1.2
CC1(C(=O)Nc2ccc(Cl)c(Cl)c2)CCN1CCc1ccccc1 (stereo not given)	4.8	-9.1	-5.7	-2.2	3.2	-0.6
Cc1ccccc1OCc1nc2ccccc2c(=O)n1/N=C/c1cn[nH]c1-c1ccccc1	-14.8	29.1*	-2.4	-15.6	16.4	0.8
CC[C@H](C)[C@H]1CNC(=S)N1CC1CCN(CCC23CC4CC(CC(C4)C2)C3)CC1	-31.3	90.1*	-10.7	-19.2	18.4	-3.4
COc1ccc(C(CNC(=O)c2cccc(S(=O)(=O)N3CCCC3)c2)N2CCCC2)cc1 (stereo not given)	-7.2	6.6	-7.1	-1.2	1.6	-8.4
COc1ccc(C[C@@H]2CN3C(=NC[C@@H]3Cc3ccc(O)cc3)N2C[C@H](C)NC(=O)CCC2CCCCC2)cc1	-37.2	48.3*	-14.3	-13.3	5.4	-11.5
O=C(NCCCN1CCOCC1)c1ccc(Sc2cccc(Cl)c2)c([N+](=O)[O-])c1	-26.5	82.5*	-12.8	-15.4	6.1	-5.9
CC(=O)NC(c1ccccc1)c1cc([N+](=O)[O-])c2cccnc2c1O (stereo not given)	-1.9	24.1	0.8	22.3*	-12.8	2.9
O=C1C(Cl)=C(N2CCN(Cc3ccccc3)CC2)C(=O)N1Cc1ccccc1	-24.5	56.9*	-6.7	-26.4	13.7	-10.7
CCCCC(c1nc2ccccc2[nH]1)n1c(=O)c(-c2ccccc2)nc2cc(C)c(C)cc21 (stereo not given)	-3.9	-11.0	-1.5	-4.0	10.9	0.3
O=C(COc1ccc(Br)cc1)NCCCNC(=O)c1cccnc1	15.2	-17.1	0.7	-0.4	3.2	-2.0
C=CCn1c(SCC(=O)O)nc2sc(CC)cc2c1=O	-2.5	6.0	-6.9	0.6	-6.3	1.2
O=C(NNc1ccccc1Br)C(O)(c1cccc(C(F)(F)F)c1)c1cccc(C(F)(F)F)c1	-22.4	35.9*	-9.2	-17.7	29.4*	-4.1
CCc1nc2c(OCCOc3ccccc3)cccn2c1N(C)C(=O)C1CC1	9.4	-11.6	-7.9	0.6	-6.5	-1.9
Cc1ccc(CN2CCC(c3cc(-c4cccs4)n[nH]3)CC2)cc1	-36.8	31.3*	-15.4	-19.3	2.6	-10.7
CCSc1nc(N)c(NC(=O)c2ccc(Br)o2)c(=O)[nH]1	5.5	-10.9	-3.2	1.1	6.0	-2.7
CCOC(=O)C1CCCN(c2nc3c(C)cccn3c(=O)c2/C=C(\C#N)C(=O)NCc2ccco2)C1 (stereo not given)	-24.6	76.1*	62.5*	-27.0	12.8	31.0*
C[C@@H]1CN([C@H](C)CO)C(=O)CCCn2nncc2CO[C@@H]1CN(C)S(=O)(=O)c1ccccc1C#N	27.0*	-29.0	-7.7	-2.3	2.4	-3.6
SMILES	CHRM1 PAM	M1 antag	CHRM1 agonist	M5 PAM	M5 antag	CHRM5 agonist
CCOc1ccccc1NC(=O)CN(c1ccc(C)cc1)S(=O)(=O)c1c(C)n[nH]c1C	-24.0	20.1*	-6.2	-22.8	5.2	-11.4
COc1cc(CN2C[C@@H](CO)O[C@@H](n3cnc4c(N5CCN(c6ccccc6)CC5)ncnc43)C2)cc(OC)c1OC	-10.7	13.9	-2.6	-3.7	6.0	1.1
O=C(/C=C/c1ccccc1)CC(O)(c1ccccc1)C(F)(F)F (stereo not given)	-21.7	28.3	-8.9	-5.0	7.4	-7.0
OC1C(O)C(O)C(O)C(O)C1O (stereo not given)	-1.1	99.9*!	-1.4	6.0	-10.4	0.1
COc1ccc(CCNCC(C)c2ccccc2)cc1 (stereo not given)	-20.4	35.5*	-9.4	-5.9	6.7	-10.2
CCN1/C(=C/C(C)=C/c2sc3ccccc3[n+]2CC)Sc2ccccc21	-23.6	47.6*	11.2	-18.1	42.5*	2.5
CCOC(=O)c1ccc(NC(=O)CSc2nnc(-c3cccs3)n2C)cc1	10.3	-27.2	-1.7	20.7*	-8.1	3.1
COc1ccc2c(n1)Sc1nc3ccccc3nc1N2	-11.7	32.6	48.0*	-6.4	22.6	30.9*
c1ccc2c(-c3ccc4nncn4c3)cncc2c1	5.6	-3.4	-0.2	-5.9	11.2	1.1
CN(C)c1ccc(CN2CCC(C(=O)NC(c3ccc(F)cc3)c3ccc4ccccc4n3)CC2)cc1 (stereo not given)	-27.7	53.8*	-6.7	-17.5	35.8*	-1.8
Cc1cc(C)c(C#N)c(SCc2nnc(-c3ccccc3)o2)n1	-18.8	23.6*	-7.5	-8.8	-3.3	-7.6
O=S(=O)(NCC1CCCO1)c1ccc(-c2ccc(S(=O)(=O)NCC3CCCO3)cc2)cc1 (stereo not given)	-8.1	20.3	1.8	-24.5	35.3*	6.7
COCCNC(=O)c1cc2c(c(-c3cccc(C#Cc4ccc(OC)c(OC)c4)c3)n1)[C@H](CCO)N(S(=O)C(C)(C)C)C2 (stereo not given in full)	8.2	-23.9	-1.1	2.7	-0.1	1.7
Cc1nc(SCC(=O)NC2CCS(=O)(=O)C2)c2c3c(sc2n1)CCC3 (stereo not given)	8.2	-12.3	-3.4	2.9	13.9	0.5
CC(OC(=O)CNC(=O)c1cccs1)C(=O)Nc1ccc(S(N)(=O)=O)cc1 (stereo not given)	9.5	-12.5	3.7	2.0	6.7	0.5
CC(Oc1cc(F)ccc1[N+](=O)[O-])C(=O)Nc1ccc(S(=O)(=O)N2CCCC2)cc1 (stereo not given)	-25.6	72.9*	-4.9	-2.0	1.0	-5.5
O=C(NCc1cccnc1)NC1(C(F)(F)F)Oc2ccccc2O1	-1.2	13.1	-2.6	40.1*	-15.0	-7.2

Screening results (PubChem BioAssay)
